{"data": "Measured values from different studies", "DHFR": "Dihydrofolate reductase (DHFR, Homo sapiens, UniProt P00374)", "TYRO3": "Tyrosine-protein kinase receptor TYRO3 (TYRO3, Homo sapiens, UniProt Q06418)", "MMP3": "Stromelysin-1 (MMP3, Homo sapiens, UniProt P08254)", "FLT3": "Receptor-type tyrosine-protein kinase FLT3 (FLT3, Homo sapiens, UniProt P36888)", "AURKC": "Aurora kinase C (AURKC, Homo sapiens, UniProt Q9UQB9)", "CAMK2A": "Calcium/calmodulin-dependent protein kinase type II subunit alpha (CAMK2A, Homo sapiens, UniProt Q9UQM7)", "HTR2C": "5-hydroxytryptamine receptor 2C (HTR2C, Homo sapiens, UniProt P28335)", "Aldo-keto reductase family 1 member B1": "Aldo-keto reductase family 1 member B1 (Bos taurus, UniProt P16116)", "FAAH": "Fatty-acid amide hydrolase 1 (FAAH, Homo sapiens, UniProt O00519)", "EAPA": "Endothiapepsin (EAPA, Cryphonectria parasitica, UniProt P11838)", "note": "Protocols differ between the studies behind these lines."}
{"SMILES": "Cc1ccc2nc(-c3ccc([N+](=O)[O-])cc3)n(Cc3ccccc3)c2c1", "target": "DHFR", "assay": "enzyme activity, inhibitor", "IC50": "6.78 µM"}
{"SMILES": "Nc1nc(Nc2ccc3c(c2)CC[C@@H](N2CCCC2)CC3)nn1-c1cc2c(nn1)-c1ccccc1CCC2", "target": "TYRO3", "assay": "enzyme activity, inhibitor", "IC50": "0.927 µM"}
{"SMILES": "C[C@H]1OC(=O)/C=C/C(=O)[C@@H](OC(=O)CCC(=O)O)CCCCCCCC[C@H]1O", "target": "MMP3", "assay": "enzyme activity, inhibitor", "IC50": "10 µM"}
{"SMILES": "CCCC[C@@H](C(=O)N[C@@H](CC(=O)O)C(=O)N(C)[C@@H](Cc1ccccc1)C(N)=O)N(C)C(=O)[C@H](Cc1c[nH]c2ccccc12)NC(=O)CNC(=O)[C@H](Cc1ccc(O)cc1)NC(=O)[C@H](C)NC(=O)[C@@H](CCC(=O)O)NC(=O)CN1CCN(CC(=O)O)CCN(CC(=O)O)CCN(CC(=O)O)CC1", "target": "Gastrin/cholecystokinin type B receptor (CCKBR, Homo sapiens, UniProt P32239)", "assay": "ligand displacement, radioligand", "IC50": "0.00498 µM"}
{"SMILES": "CC(C)(C(=O)O)C1=C/C(=C\\c2ccc(-c3ccccc3)cc2)c2ccc(F)cc21", "target": "Prostaglandin G/H synthase 1 (PTGS1, Homo sapiens, UniProt P23219)", "assay": "enzyme activity in cells, inhibitor", "IC50": "1.3 µM"}
{"SMILES": "O=C1NCCc2[nH]c(-c3cccnc3)cc21", "target": "Casein kinase I isoform delta (CSNK1D, Homo sapiens, UniProt P48730)", "assay": "enzyme activity, inhibitor", "IC50": "> 100 µM"}
{"SMILES": "c1cncc(-c2cccc(Nc3nccc(NC4CCCCC4)n3)c2)c1", "target": "FLT3", "assay": "enzyme activity, inhibitor", "IC50": "0.032 µM"}
{"SMILES": "CNC(=O)c1cc2c(Oc3ccc(NC(=O)C4(C(=O)Nc5ccc(F)cc5)CC4)cc3)ccnc2cc1OC", "target": "TYRO3", "assay": "enzyme activity, inhibitor, radiometric", "IC50": "0.013 µM"}
{"SMILES": "CC(C)Nc1ccnc(Nc2cccc(-c3nccs3)c2)n1", "target": "FLT3", "assay": "enzyme activity, inhibitor", "IC50": "0.475 µM"}
{"SMILES": "N#Cc1ccc(Cn2ccc3c4c(N)nc(N)nc4ccc32)cc1", "target": "DHFR", "assay": "enzyme activity, inhibitor", "IC50": "0.0068 µM"}
{"SMILES": "c1ccc(-c2ccccc2Nc2nccc(NC3CCCCC3)n2)cc1", "target": "FLT3", "assay": "enzyme activity, inhibitor", "IC50": "> 13 µM"}
{"SMILES": "COc1ccc2c(Oc3ccc4c(C(=O)Nc5ccccc5N)cccc4c3)ccnc2c1", "target": "AURKC", "assay": "enzyme activity, inhibitor", "IC50": "> 0.5 µM"}
{"SMILES": "CC/C=C\\C/C=C\\C/C=C\\C/C=C\\C/C=C\\CCCC(=O)O", "target": "DNA topoisomerase 2-alpha (TOP2A, Homo sapiens, UniProt P11388)", "assay": "enzyme activity, inhibitor", "IC50": "10 µM"}
{"SMILES": "CONc1ccnc(Nc2cccc(-c3cccnc3)c2)n1", "target": "FLT3", "assay": "enzyme activity, inhibitor", "IC50": "> 34 µM"}
{"SMILES": "CC(C)(C)n1nc(-c2cnc3cc(OC4CC4)ccc3c2)c(C(N)=O)c1N", "target": "CAMK2A", "assay": "cell-free assay, inhibitor", "IC50": "> 10 µM"}
{"SMILES": "Cc1cnc(-c2ccc(-c3ccc(NC(=O)Nc4c(F)cc(F)cc4F)cc3F)c3c2C(=O)NC3)[nH]1", "target": "AURKC", "assay": "enzyme activity, inhibitor", "IC50": "0.003 µM"}
{"SMILES": "CC1=C(/C=C/C(C)=C/C=C/C(C)=C/CO)C(C)(C)CCC1", "target": "Prothrombin (F2, Bos taurus, UniProt P00735)", "assay": "enzyme activity, inhibitor, fluorescence", "IC50": "531 µM"}
{"SMILES": "COc1cc(OC)c(C(=O)CCCCN2CCC3(CC2)NC(=O)NC3=O)cc1NS(=O)(=O)c1ccc(C(F)(F)F)cc1", "target": "HTR2C", "assay": "ligand displacement, radioligand", "IC50": "0.003 µM"}
{"SMILES": "Cc1ccc2nc(-c3ccc([N+](=O)[O-])cc3)n(Cc3ccc(Cl)cc3)c2c1", "target": "DHFR", "assay": "enzyme activity, inhibitor", "IC50": "8.01 µM"}
{"SMILES": "c1cc(Nc2nccc(NC3CCCCC3)n2)cc(-n2ccnc2)c1", "target": "FLT3", "assay": "enzyme activity, inhibitor", "IC50": "0.016 µM"}
{"SMILES": "CC(=N/N=c1\\scc(-c2ccc(Cl)cc2)n1Cc1ccccc1)C12CC3CC(CC(C3)C1)C2", "target": "Aldo-keto reductase family 1 member B1", "assay": "enzyme activity, inhibitor, absorbance", "IC50": "2.18 µM"}
{"SMILES": "CC[C@@H](C)Nc1ccnc(Nc2cccc(-c3cccnc3)c2)n1", "target": "FLT3", "assay": "enzyme activity, inhibitor", "IC50": "< 0.006 µM"}
{"SMILES": "COc1ccc(S(=O)(=O)N2Cc3cc(O)c(O)cc3CC2C(=O)NO)cc1 (centres unmarked)", "target": "MMP3", "assay": "enzyme activity, inhibitor", "IC50": "10 µM"}
{"SMILES": "COc1cccc(-n2c(-c3ccc([N+](=O)[O-])cc3)cs/c2=N/N=C\\c2c[nH]c3ccccc23)c1", "target": "Aldo-keto reductase family 1 member B1", "assay": "enzyme activity, inhibitor, absorbance", "IC50": "4.21 µM"}
{"SMILES": "O=C(Oc1nsnc1N1CCN(c2ccccc2)CC1)N1CCCCC1", "target": "FAAH", "assay": "enzyme activity, inhibitor", "conditions": "cell membranes", "IC50": "0.209 µM"}
{"SMILES": "C/C(=N/N=c1/scc(-c2ccc(Br)cc2)n1Cc1ccccc1)c1ccc2c(c1)OCCO2", "target": "Aldo-keto reductase family 1 member B1", "assay": "enzyme activity, inhibitor, absorbance", "IC50": "1.39 µM"}
{"SMILES": "Clc1ccc(Cn2c(-c3ccc(Cl)cc3)nc3ccccc32)cc1", "target": "DHFR", "assay": "enzyme activity, inhibitor", "IC50": "10.6 µM"}
{"SMILES": "NNC(COCc1ccccc1)c1nnnn1CCc1ccc(O)cc1 (centres unmarked)", "target": "EAPA", "assay": "enzyme activity, inhibitor, fluorescence", "IC50": "89.3 µM"}
{"SMILES": "CN1CCN(c2ccc(Nc3ncc4cc(C#N)c(=O)n(C5CCCC5)c4n3)cc2)CC1", "target": "Testis-specific serine/threonine-protein kinase 1 (TSSK1B, Homo sapiens, UniProt Q9BXA7)", "assay": "enzyme activity, inhibitor", "IC50": "0.116 µM"}
{"SMILES": "COC(=O)c1cccc(Nc2nccc(NC3CCCCC3)n2)c1", "target": "FLT3", "assay": "enzyme activity, inhibitor", "IC50": "0.978 µM"}
{"SMILES": "N[C@H](Cc1c[nH]c2ccccc12)C(=O)O", "target": "DHFR", "assay": "enzyme activity, inhibitor", "IC50": "2000 µM"}
{"SMILES": "O=C(Oc1nsnc1N1CCC(c2ccccc2)CC1)N1CCCCC1", "target": "FAAH", "assay": "enzyme activity, inhibitor", "conditions": "cell membranes", "IC50": "1.48 µM"}
{"SMILES": "Fc1ccc(C2CCN(c3nc(-c4ccccn4)nc4ccccc34)C2)cc1 (centres unmarked)", "target": "Sterol 14-alpha demethylase (CYP51, Trypanosoma cruzi, UniProt Q7Z1V1)", "assay": "enzyme activity, inhibitor, fluorescence", "IC50": "> 100 µM"}
{"SMILES": "CC1Cc2ccccc2N1C(=O)NCCCCN(C)[C@@H]1Cc2cccc3[nH]c(=O)n(c23)C1 (mixture of isomers)", "target": "HTR2C", "assay": "ligand displacement, radioligand", "IC50": "> 10 µM"}
{"SMILES": "CC(=N/N=c1\\scc(-c2ccc(Cl)cc2)n1-c1c(C)cccc1C)C12CC3CC(CC(C3)C1)C2", "target": "Aldo-keto reductase family 1 member B1", "assay": "enzyme activity, inhibitor, absorbance", "IC50": "3.51 µM"}
{"SMILES": "O=C(Oc1nsnc1N1CCC2CCCCC2C1)N1CCCCC1 (centres unmarked)", "target": "FAAH", "assay": "enzyme activity, inhibitor", "conditions": "cell membranes", "IC50": "0.031 µM"}
{"SMILES": "c1cc(Nc2nccc(NC3CCCCC3)n2)cc(-c2cnccn2)c1", "target": "FLT3", "assay": "enzyme activity, inhibitor", "IC50": "0.02 µM"}
{"SMILES": "O=C(Nc1ccc(Cl)cc1)N1CCC(n2c(=O)[nH]c3c(Br)cccc32)CC1", "target": "Formamidopyrimidine-DNA glycosylase (Escherichia coli, UniProt P05523)", "assay": "enzyme activity, inhibitor", "IC50": "> 100 µM"}
{"SMILES": "C/C(=N/N=c1/scc(-c2ccc(Cl)cc2)n1-c1ccccc1)c1ccc2c(c1)OCCO2", "target": "Aldo-keto reductase family 1 member B1", "assay": "enzyme activity, inhibitor, absorbance", "IC50": "14.5 µM"}
{"SMILES": "Cc1ccc(C(=O)Nc2ccc(Oc3cc4cnn(C)c4cc3-c3cn[nH]c3)c(F)c2)c(=O)n1-c1ccc(F)cc1", "target": "TYRO3", "assay": "cell growth or viability, ATP luminescence", "IC50": "0.028 µM"}
{"SMILES": "CC(C)(C)n1nc(-c2ccc3nc(OC4CC4)ccc3c2)c(C(N)=O)c1N", "target": "CAMK2A", "assay": "cell-free assay, inhibitor", "IC50": "> 10 µM"}
{"SMILES": "CC(Cc1ccc(C(C)(C)C)cc1)C(NN)c1nnnn1Cc1ccc2c(c1)OCO2 (centres unmarked)", "target": "EAPA", "assay": "enzyme activity, inhibitor, fluorescence", "IC50": "18 µM"}
{"SMILES": "C/C(=N/N=c1/scc(-c2ccc(Br)cc2)n1-c1c(C)cccc1C)c1ccc2c(c1)OCCO2", "target": "Aldo-keto reductase family 1 member B1", "assay": "enzyme activity, inhibitor, absorbance", "IC50": "3.14 µM"}
{"SMILES": "O=C(Oc1nsnc1N1CCCCC1)N1CCCC1", "target": "FAAH", "assay": "enzyme activity, inhibitor", "conditions": "cell membranes", "IC50": "0.813 µM"}
